Reference: ChEMBL document CHEMBL2311321, “Alkaloid constituents from flower buds and leaves of sacred lotus (Nelumbo nucifera, Nymphaeaceae) with melanogenesis inhibitory activity in B16 melanoma cells” (Bioorg Med Chem, 2013)

Key:
[1] = Cytotoxicity against mouse B16-4A5 cells assessed as cell viability at 100 uM after 70 hrs by WST-8 assay
[2] = Inhibition of melanogenesis in mouse B16-4A5 cells at 100 uM after 72 hrs by spectrophotometry; type: functional; conditions: B16-4A5, 72 h
[3] = Inhibition of melanogenesis in mouse B16-4A5 cells at 30 uM after 72 hrs by spectrophotometry; type: functional; conditions: B16-4A5, 72 h
[4] = Inhibition of melanogenesis in mouse B16-4A5 cells at 10 uM after 72 hrs by spectrophotometry; type: functional; conditions: B16-4A5, 72 h
[5] = Inhibition of melanogenesis in mouse B16-4A5 cells at 3 uM after 72 hrs by spectrophotometry; type: functional; conditions: B16-4A5, 72 h
[6] = Inhibition of melanogenesis in mouse B16-4A5 cells at 1 uM after 72 hrs by spectrophotometry; type: functional; conditions: B16-4A5, 72 h
[7] = Inhibition of melanogenesis in mouse B16-4A5 cells after 72 hrs by spectrophotometry; type: functional, cell-based
[8] = target: T1, Tyrosinase (Agaricus bisporus) (UniProt O42713); experiment: Inhibition of mushroom tyrosinase at 100 uM
T1 sequence (whole entry): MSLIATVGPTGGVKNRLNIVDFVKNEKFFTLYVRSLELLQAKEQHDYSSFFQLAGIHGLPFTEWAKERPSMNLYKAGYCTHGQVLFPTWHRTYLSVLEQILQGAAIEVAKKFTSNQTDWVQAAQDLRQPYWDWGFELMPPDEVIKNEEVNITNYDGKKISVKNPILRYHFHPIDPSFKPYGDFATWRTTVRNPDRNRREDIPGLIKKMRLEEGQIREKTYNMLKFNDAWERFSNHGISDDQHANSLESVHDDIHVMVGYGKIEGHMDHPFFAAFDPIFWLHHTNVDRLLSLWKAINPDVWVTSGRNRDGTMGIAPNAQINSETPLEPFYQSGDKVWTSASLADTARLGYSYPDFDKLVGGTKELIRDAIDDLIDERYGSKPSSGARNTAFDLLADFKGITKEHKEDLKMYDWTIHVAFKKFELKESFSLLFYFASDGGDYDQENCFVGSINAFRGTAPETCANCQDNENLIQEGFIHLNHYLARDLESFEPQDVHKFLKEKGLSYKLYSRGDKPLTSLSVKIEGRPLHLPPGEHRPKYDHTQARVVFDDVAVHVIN
In short: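 Enzyme mix: 70 µL L-DOPA (2.5 mM in phosphate buffer) as substrate plus 20 µL test solution (DMSO, final 0.1%). Reaction started with 120 µL mushroom tyrosinase (80.5 units/mL), run 5 min at 25 °C. Dopaquinone measured by absorbance at 405 nm (reference 655 nm). Inhibition % = (A−B)/A × 100 versus vehicle.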

[9] = Antimelanogenic activity in mouse B16-4A5 cells assessed as inhibition of TRP2 mRNA expression at 30 uM after 72 hrs by RT-PCR analysis relative to beta-actin mRNA; type: functional
In short: (§1)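 B16 melanoma 4A5 cells seeded at 1.0 × 10^5 cells/well in 6-well plates, cultured 24 h, then exposed to test compound plus theophylline 1 mM for 72 h. Total RNA extracted; cDNA from 1 µg RNA; SYBR Green real-time PCR (95 °C 2 min; 40 cycles 95/58/72 °C, 30 s each) with gene-specific primers; relative quantification normalized to β-actin mRNA.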

[10] = Antimelanogenic activity in mouse B16-4A5 cells assessed as inhibition of TRP2 mRNA expression at 10 uM after 72 hrs by RT-PCR analysis relative to beta-actin mRNA; type: functional; in short: as §1
[11] = Antimelanogenic activity in mouse B16-4A5 cells assessed as inhibition of TRP2 mRNA expression at 3 uM after 72 hrs by RT-PCR analysis relative to beta-actin mRNA; type: functional; in short: as §1
[12] = Antimelanogenic activity in mouse B16-4A5 cells assessed as inhibition of TRP1 mRNA expression at 30 uM after 72 hrs by RT-PCR analysis relative to beta-actin mRNA; type: functional; in short: as §1
[13] = Antimelanogenic activity in mouse B16-4A5 cells assessed as inhibition of TRP1 mRNA expression at 10 uM after 72 hrs by RT-PCR analysis relative to beta-actin mRNA; type: functional; in short: as §1
[14] = Antimelanogenic activity in mouse B16-4A5 cells assessed as inhibition of TRP1 mRNA expression at 3 uM after 72 hrs by RT-PCR analysis relative to beta-actin mRNA; type: functional; in short: as §1
[15] = Antimelanogenic activity in mouse B16-4A5 cells assessed as inhibition of tyrosinase mRNA expression at 30 uM after 72 hrs by RT-PCR analysis relative to beta-actin mRNA; type: functional; in short: as §1
[16] = Antimelanogenic activity in mouse B16-4A5 cells assessed as inhibition of tyrosinase mRNA expression at 10 uM after 72 hrs by RT-PCR analysis relative to beta-actin mRNA; type: functional; in short: as §1
[17] = Antimelanogenic activity in mouse B16-4A5 cells assessed as inhibition of tyrosinase mRNA expression at 3 uM after 72 hrs by RT-PCR analysis relative to beta-actin mRNA; type: functional; in short: as §1

Row | SMILES | viability at 70 h, 100 µM [1] [%] | inhibition at 100 µM [2] [%] | inhibition at 30 µM [3] [%] | inhibition at 10 µM [4] [%] | inhibition at 3 µM [5] [%] | inhibition at 1 µM [6] [%] | IC50 [7] [µM] | inhibition [8] [%] | fold change (FC) [9] | fold change (FC) [10] | fold change (FC) [11] | fold change (FC) [12] | fold change (FC) [13] | fold change (FC) [14] | fold change (FC) [15] | fold change (FC) [16] | fold change (FC) [17]
1 | c1ccc2c(c1)CCNC2 [1,2,3,4-TETRAHYDROISOQUINOLINE] | 46 | 26.1 | 2.8 | -54.2 | -41.5 | -12.6 |  |  |  |  |  |  |  |  |  |  | 
2 | COc1cc2c3c(c1)-c1ccccc1CC3N(C)CC2 (configuration not stated) |  |  | 82.5 | 76 | 54.7 | 39.1 | 2 |  |  |  |  |  |  |  |  |  | 
3 | COc1c(O)cc2c3c1-c1ccccc1C[C@H]3N(C)CC2 | 82 | 90.5 | 70.6 | 37.9 | 19.7 | 15.4 | 14.5 | < 3 | 0.88 | 0.96 | 1.1 | 0.49 | 0.72 | 0.79 | 0.53 | 0.76 | 0.65
4 | COc1c(O)cc2c3c1-c1ccccc1C[C@H]3NCC2 [ASIMILOBINE] | 46 |  |  |  |  |  |  |  |  |  |  |  |  |  |  |  | 
5 | COc1cc2ccnc3c2c(c1OC)-c1ccccc1C3=O [LYSICAMINE] | 22.5 |  | 65.3 | -1.5 | 8.7 | 4.8 |  |  |  |  |  |  |  |  |  |  | 
6 | COc1cc2c3c(c1O)-c1ccccc1C[C@H]3N(C)CC2 | 39.7 |  | 65.9 | 27.3 | 11.1 | -2.6 | 19.3 |  |  |  |  |  |  |  |  |  | 
7 | CN1CCc2ccccc2C1 | 82 | 15.9 | 16.5 | 9.4 | 9.7 | 10.6 |  |  |  |  |  |  |  |  |  |  | 
8 | COc1cc2c3c(c1OC)-c1ccccc1C[C@H]3[N+](C)([O-])CC2 (some centres not stated) | 82 | 88.4 | 33.7 | -0.1 | -3.2 | -4.8 | 43 |  |  |  |  |  |  |  |  |  | 
9 | COc1cc2c3c(cc4ccccc4c3c1OC)N(C)CC2 [DEHYDRONUCIFERINE] | 77 | 78.4 | 8 | 11.8 | 4.8 | 14.5 | 85 |  |  |  |  |  |  |  |  |  | 
10 | CN1CCc2ccccc2C1Cc1ccccc1 (configuration not stated) | 77 | 75.4 | 51.8 | 59.7 | 40.5 | 24.5 | 5 |  |  |  |  |  |  |  |  |  | 
11 | COc1c(O)cc2c3c(cc4ccccc4c13)N(C)CC2 | 46 | 78.7 | 87.4 | 37.6 | 13.2 | 10.9 | 13.3 |  |  |  |  |  |  |  |  |  | 
12 | OC[C@H]1O[C@@H](Oc2ccc(O)cc2)[C@H](O)[C@@H](O)[C@@H]1O [ARBUTIN] |  | 38.1 | 20.4 | 10.6 |  |  | 174 |  |  |  |  |  |  |  |  |  | 
13 | COc1c(O)cc2c3c1-c1ccccc1C[C@@H]3NCC2 [ASIMILOBINE] |  | 36.2 | 39.7 | 12.1 | -7.4 | 7.4 | > 100 |  |  |  |  |  |  |  |  |  | 
14 | COc1cc2c(cc1OC)C(Cc1ccc(O)cc1)N(C)CC2 (racemic) | 82 | 80.3 | 50.4 | 34 | 18.2 | 7.5 | 25.6 |  |  |  |  |  |  |  |  |  | 
15 | COc1cc2c3c(c1OC)-c1ccccc1C[C@H]3N(C)CC2 [NUCIFERINE] | 46 | 89.3 | 72.3 | 32.1 | 16.5 | 11.5 | 15.8 | < 3 | 0.65 | 0.71 | 1.11 | 0.36 | 0.74 | 0.76 | 0.38 | 0.64 | 0.61
16 | COc1cc2c3c(c1OC)C1(C=CC(=O)C=C1)C[C@H]3N(C)CC2 [PRONUCIFERINE] | 82 | 66.4 | 40.3 | 18.3 | 16.8 | 4 | 47.9 |  |  |  |  |  |  |  |  |  | 
17 | COc1cc2c3c(c1OC)-c1ccccc1C[C@H]3NCC2 | 82 | 91.9 | 17.6 | 12.1 | 16.2 | 5.8 | 62.9 |  |  |  |  |  |  |  |  |  | 
